Results reported in publication PMC3742633 (Molecular cancer therapeutics, 2013).

Columns and labels:
UO-31 = assay: NCI 60 cell line screen, Sulforhodamine B Assay; type: cell-based; details: Homo sapiens, UO-31, 48 h
In short: (§1)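 Run through the National Cancer Institute 60 cell line screening service on its panel of 59 human cancer lines in vitro. Cytostatic/toxic effect was read as cellular protein content (sulforhodamine B) over 48 h.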

HT29 = assay: NCI 60 cell line screen, Sulforhodamine B Assay; type: cell-based; details: Homo sapiens, HT-29, 48 h
In short: (§2)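 Run through the NCI-60 screening service: human cancer cell lines exposed to test compound for 48 h. Growth read as cellular protein content by sulforhodamine B staining, and GI50 derived from this.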

[1] = tested on: Jurkat T cell leukemia cells; assay: Cell viability, trypan blue exclusion; type: cell-based; details: Homo sapiens, 48 h, read-out: IC50 cytotoxic effects (viability)
RXF 393 = assay: NCI 60 cell line screen, Sulforhodamine B Assay; type: cell-based; details: Homo sapiens, RXF 393, 48 h
In short: as §2

SK-MEL-28 = assay: NCI 60 cell line screen, Sulforhodamine B Assay; type: cell-based; details: Homo sapiens, SK-MEL-28, 48 h
In short: as §1

KM12 = assay: NCI 60 cell line screen, Sulforhodamine B Assay; type: cell-based; details: Homo sapiens, KM12, 48 h
In short: as §2

OVCAR-3 = assay: NCI 60 cell line screen, Sulforhodamine B Assay; type: cell-based; details: Homo sapiens, OVCAR-3, 48 h
In short: as §2

[2] = tested on: CT26 colon adenocarcinoma cells; assay: CT26 xenograft tumor growth; type: in vivo, Balb/C athymic mice; details: 25 mg/kg i.p. every 3 days × 4; similarly to irinotecan
BT-549 = assay: NCI 60 cell line screen, Sulforhodamine B Assay; type: cell-based; details: Homo sapiens, BT-549, 48 h
In short: as §2

SNB-19 = assay: NCI 60 cell line screen, Sulforhodamine B Assay; type: cell-based; details: Homo sapiens, SNB-19, 48 h
In short: as §1

IGROV1 = assay: NCI 60 cell line screen, Sulforhodamine B Assay; type: cell-based; details: Homo sapiens, IGROV-1, 48 h
In short: as §2

TK-10 = assay: NCI 60 cell line screen, Sulforhodamine B Assay; type: cell-based; details: Homo sapiens, TK-10, 48 h
In short: as §1

hexokinase = assay: Activity of purified hexokinase; type: biochemical; details: up to 100 μM; data not shown
U-87 glioblastoma cells = assay: U-87 MG xenograft tumor growth; type: in vivo, Balb/C athymic mice; details: 25 mg/kg i.p. every 3 days × 4; compared with temozolomide
In short: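 U-87 MG cells from exponential culture (DMEM, 10% FCS) were washed and resuspended in PBS, and 1×10^6 cells were injected s.c. into 20 g Balb/C athymic mice. At 150–200 mg, tumours were randomised to DMSO, test compound (25 mg/kg i.p. every 3 days ×4) or temozolomide (30 mg/kg p.o., 3 days on/3 off). Blinded daily caliper mass = width²×length/2. Two experiments, n=8/group, mean±SD, unpaired two-tailed t-test.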

U251 = assay: NCI 60 cell line screen, Sulforhodamine B Assay; type: cell-based; details: Homo sapiens, U-251, 48 h
In short: as §1

NCI/ADR-RES = assay: NCI 60 cell line screen, Sulforhodamine B Assay; type: cell-based; details: Homo sapiens, 48 h
In short: as §2

SF-539 = assay: NCI 60 cell line screen, Sulforhodamine B Assay; type: cell-based; details: Homo sapiens, SF-539, 48 h
In short: as §2

CAKI-1 = assay: NCI 60 cell line screen, Sulforhodamine B Assay; type: cell-based; details: Homo sapiens, CAKI-1, 48 h
In short: as §2

HL-60(TB) = assay: NCI 60 cell line screen, Sulforhodamine B Assay; type: cell-based; details: Homo sapiens, HL-60, 48 h
In short: as §2

HOP-92 = assay: NCI 60 cell line screen, Sulforhodamine B Assay; type: cell-based; details: Homo sapiens, HOP-92, 48 h
In short: as §2

NCI-H460 = assay: NCI 60 cell line screen, Sulforhodamine B Assay; type: cell-based; details: Homo sapiens, NCI-H460, 48 h
In short: as §2

SK-MEL-2 = assay: NCI 60 cell line screen, Sulforhodamine B Assay; type: cell-based; details: Homo sapiens, SK-MEL-2, 48 h
In short: as §2

phosphoglucoseisomerase = phosphoglucoseisomerase (Homo sapiens, UniProt P06744); assay: Activity of purified phosphoglucoseisomerase; type: biochemical; details: up to 100 μM; data not shown
[3] = tested on: BxPC-3 pancreatic cancer cells; assay: BxPC-3 xenograft tumor growth; type: in vivo, Balb/C athymic mice; details: 25 mg/kg i.p. every 3 days × 4; similarly to gemcitabine
Jurkat and H522 cells = assay: Intracellular ATP bioluminescence assay; type: cell-based, human
In short: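 After plating at 1×10^5 cells/well (24 h, 37°C, 5% CO2) and 3 h test compound exposure, adherent cells were washed with cold PBS, lysed in passive lysis buffer and scraped. One freeze (−80°C)/thaw (37°C) cycle, cleared at 4°C. ATP read by firefly luciferase/D-luciferin luminescence at 560 nm against an ATP standard curve, as nmol/mg BCA protein.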

NCI-H23 = assay: NCI 60 cell line screen, Sulforhodamine B Assay; type: cell-based; details: Homo sapiens, NCI-H23, 48 h
In short: as §2

PFKFB4 = PFKFB4 (Homo sapiens, UniProt Q16877); assay: Activity of purified PFKFB4; type: biochemical; details: up to 100 μM; data not shown
LOX IMVI = assay: NCI 60 cell line screen, Sulforhodamine B Assay; type: cell-based; details: Homo sapiens, 48 h
In short: as §2

HCC-2998 = assay: NCI 60 cell line screen, Sulforhodamine B Assay; type: cell-based; details: Homo sapiens, HCC 2998, 48 h
In short: as §2

OVCAR-8 = assay: NCI 60 cell line screen, Sulforhodamine B Assay; type: cell-based; details: Homo sapiens, OVCAR-8, 48 h
In short: as §2

[4] = Pharmacokinetic profile after IV administration; type: in vivo, female C57Bl/6 mice; details: plasma
In short: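 Test compound was given IV to female C57Bl/6 mice, with 8 time points and 3 animals per time point. Plasma was extracted with acetonitrile and analysed by LC-MS/MS on a polar reverse-phase column with a 0.5% formic acid acetonitrile/water mobile phase. Tmax, Cmax, volume of distribution, half-life, clearance, AUCs and MRT were calculated from the concentration–time data.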

[5] = target: recombinant human PFKFB3 protein (Homo sapiens, UniProt Q16875); assay: Recombinant PFKFB3 kinase assay; type: biochemical
[6] = female, C57Bl/6, mouse, iv, 5 mg/kg

Chain of recombinant human PFKFB3 protein (Q16875 whole entry): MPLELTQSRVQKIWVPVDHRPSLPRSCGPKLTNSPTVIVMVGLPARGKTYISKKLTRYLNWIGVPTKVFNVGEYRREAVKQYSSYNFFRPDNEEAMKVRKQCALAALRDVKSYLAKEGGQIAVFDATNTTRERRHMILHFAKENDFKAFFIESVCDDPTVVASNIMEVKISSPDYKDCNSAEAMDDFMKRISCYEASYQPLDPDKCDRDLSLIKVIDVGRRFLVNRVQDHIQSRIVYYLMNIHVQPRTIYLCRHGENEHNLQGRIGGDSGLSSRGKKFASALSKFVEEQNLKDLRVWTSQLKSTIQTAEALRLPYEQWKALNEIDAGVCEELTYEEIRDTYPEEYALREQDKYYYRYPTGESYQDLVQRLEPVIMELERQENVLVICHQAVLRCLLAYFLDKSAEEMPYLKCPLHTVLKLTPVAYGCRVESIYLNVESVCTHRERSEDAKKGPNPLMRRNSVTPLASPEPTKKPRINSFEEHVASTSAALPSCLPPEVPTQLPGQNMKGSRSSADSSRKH
Chain of PFKFB4 (Q16877 whole entry, species assumed): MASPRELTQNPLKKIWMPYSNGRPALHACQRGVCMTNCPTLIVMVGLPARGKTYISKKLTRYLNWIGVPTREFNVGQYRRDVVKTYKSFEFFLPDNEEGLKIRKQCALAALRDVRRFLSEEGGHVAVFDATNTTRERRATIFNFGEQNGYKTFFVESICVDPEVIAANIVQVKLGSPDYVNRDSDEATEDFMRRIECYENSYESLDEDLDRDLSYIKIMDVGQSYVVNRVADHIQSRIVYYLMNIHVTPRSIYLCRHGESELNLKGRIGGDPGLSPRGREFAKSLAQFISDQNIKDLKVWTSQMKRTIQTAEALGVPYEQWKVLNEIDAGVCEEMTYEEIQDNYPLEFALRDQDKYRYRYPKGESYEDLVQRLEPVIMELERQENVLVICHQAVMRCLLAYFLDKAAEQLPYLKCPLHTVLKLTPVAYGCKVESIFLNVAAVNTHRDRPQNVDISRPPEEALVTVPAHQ

O=C(C=Cc1ccc2ccccc2n1)c1ccncc1 [PFK15, 1-(4-pyridinyl)-3-(2-quinolinyl)-2-propen-1-one]
GI50 (UO-31): 1620 nM | GI50 (HT29): 2510 nM | IC50 [1]: 2420 nM | GI50 (RXF 393): 1700 nM | GI50 (SK-MEL-28): 2090 nM | GI50 (KM12): 1950 nM | GI50 (OVCAR-3): 3160 nM | growth of colon adenocarcinomas (CT26) [2]: suppressed the growth | GI50 (BT-549): 2750 nM | GI50 (SNB-19): 4570 nM | GI50 (IGROV1): 4370 nM | GI50 (TK-10): 4070 nM | inhibition of activity of purified hexokinase (hexokinase): not inhibit | activity against glioblastoma growth (U-87 MG) (U-87 glioblastoma cells): lower than that observed by temozolomide | GI50 (U251): 2040 nM | GI50 (NCI/ADR-RES): 3890 nM | GI50 (SF-539): 2510 nM | GI50 (CAKI-1): 11500 nM | GI50 (HL-60(TB)): 2040 nM | GI50 (HOP-92): 3020 nM | GI50 (NCI-H460): 3470 nM | GI50 (SK-MEL-2): 6460 nM | inhibition of activity of purified phosphoglucoseisomerase (phosphoglucoseisomerase): not inhibit | growth of pancreatic adenocarcinomas (BxPC-3) [3]: suppressed the growth | PFK15-mediated ATP depletion [% control] (Jurkat and H522 cells; 5 mM glucose + 1 mM pyruvate, p value = 0.0017): 45.62 ± 1.72% | PFK15-mediated ATP depletion [% control] (Jurkat and H522 cells; 5 mM glucose alone): 5.29 ± 0.85% | reversal of ATP depletion by glutamine (Jurkat and H522 cells; addition of 4 mM glutamine, data not shown): could not be significantly reversed | reversal of ATP depletion by lactate (Jurkat and H522 cells; addition of 10 mM lactate, data not shown): could not be significantly reversed | effect on intracellular ATP (Jurkat and H522 cells; three hours exposure, Jurkat and H522): reduced | GI50 (NCI-H23): 3160 nM | inhibition of activity of purified PFKFB4 (PFKFB4): not inhibit | GI50 (LOX IMVI): 1660 nM | GI50 (HCC-2998): 1910 nM | GI50 (OVCAR-8): 1820 nM | AUC0-inf ([4]; IV, C57Bl/6 mice): 1804 ng/h/mL | Cmax [4, 6]: 3050 ng/mL | clearance [4, 6]: 46.2 mL/min/kg | half-life [4, 6]: 5.1 h | IC50 [5]: 207 nM | fold more activity against PFKFB3 than 3PO ([5]; relative to 3PO): approximately 100 fold
